# Compound activity deposited in PubChem by The Scripps Research Institute Molecular Screening Center.
# Hits are enriched below; roughly 1.7% of the tested compounds scored in any of these assays.
# PP5 inh: PP5 (human) phosphatase inhibition; P53041; purified PP5c, OMFP substrate fluorescence; inhibition, % at 6.7 µM; 320,000 tested, 0.18% active; AID 1987;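 active means inhibition above the campaign's mean inhibition across all tested compounds plus 3 SD, cut at about 9.5% in these data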;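 further: 0% = DMSO only and 100% = 100 µM cantharidin control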
# Target sequence (P53041 whole entry, looked up): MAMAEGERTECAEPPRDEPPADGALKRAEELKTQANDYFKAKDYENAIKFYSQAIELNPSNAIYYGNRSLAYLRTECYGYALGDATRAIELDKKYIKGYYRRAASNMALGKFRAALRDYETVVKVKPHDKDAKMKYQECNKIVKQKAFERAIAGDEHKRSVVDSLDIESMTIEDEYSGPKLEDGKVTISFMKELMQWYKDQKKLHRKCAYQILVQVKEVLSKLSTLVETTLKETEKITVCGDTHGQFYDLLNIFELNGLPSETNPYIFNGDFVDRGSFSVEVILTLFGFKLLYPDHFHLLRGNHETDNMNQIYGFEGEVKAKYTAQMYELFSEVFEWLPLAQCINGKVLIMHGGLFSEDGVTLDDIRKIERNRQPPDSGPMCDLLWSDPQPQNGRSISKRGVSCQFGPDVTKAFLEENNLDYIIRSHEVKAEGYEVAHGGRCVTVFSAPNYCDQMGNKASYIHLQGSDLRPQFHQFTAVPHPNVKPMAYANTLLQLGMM
# core dimer inh: blocks dimerization of HCV core protein; inhibition, % at 5 µM; 300,000 tested, 0.33% active; TR-FRET GST/Flag-core106 dimerization, 1536-well; AID 1899;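 active means inhibition above the mean of all tested compounds plus 3 SD, set per screening campaign, cut at about 45% in these data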
#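 Test system: GST/Flag-tagged HCV core106 proteins; Medium: KF-containing HEPES buffer, pH 7.45, DTT, CHAPS, BSA; Times: compound-protein-antibody incubation 4 h at 22.5 °C; Detection: TR-FRET 671 and 617 nm emission; Benchmarks: wells lacking GST-core106 and wells with excess unlabelled core106.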
# ZTA DNA inh: blocks Epstein-Barr virus ZTA, an EBNA-1 counter-screen; P03206; ZTA-DNA binding, fluorescence polarization; inhibition, % at 11 µM; 320,000 tested, 0.15% active; AID 2234; in the data active means inhibition above about 33%
# EBNA-1 inh: blocks EBNA-1 binding to DNA. inhibition, % at 14.8 µM. EBNA-1 DNA binding, fluorescence polarization. 300,000 tested, 0.34% active. AID 1950; in the data active means inhibition above about 28%
# PP1 counter: blocks human PP1-alpha phosphatase, a PP5 counter-screen; inhibition, % at 6.7 µM; AID 2235; P62136; 320,000 tested, 0.9% active; purified PP1alpha, OMFP fluorescence;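 active means inhibition above the mean inhibition of all tested compounds plus 3 SD, computed separately for each screening campaign, cut at about 15% in these data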
# EBNA-1 confirm: EBNA-1 (EBV) inhibition, confirmation; inhibition, % at 14.8 µM; Recombinant EBNA-1 DBD, Cy5-DNA fluorescence polarization; 830 tested, 35% active; shares compounds with EBNA-1 inh;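 active means mean inhibition across replicates above a set limit taken from the earlier primary screen, cut at about 28% in these data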;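 further: plate controls were EBNA-1 protein with DMSO for no effect and wells lacking EBNA-1 for full effect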
# ZTA DNA inh trip: blocks Epstein-Barr virus ZTA in triplicate, EBNA-1 counter-screen. shares compounds with EBNA-1 inh. Zta-ZRE DNA binding, Cy5 fluorescence polarization. inhibition, % at 11.1 µM. 830 tested, under 10 active. AID 2328;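 active means mean inhibition over triplicates above a set limit taken from the primary EBNA-1 screen, cut at about 37% in these data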;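 further: purified full length Zta protein with Cy5 labeled ZRE DNA probe; 0% = Zta with DMSO and 100% = wells lacking Zta protein; inhibitors lower polarization by freeing the labeled DNA probe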
# An asterisk follows results filed as active; x = no result shown; + = active, no number.
SMILES,PP5 inh,core dimer inh,ZTA DNA inh,EBNA-1 inh,PP1 counter,EBNA-1 confirm,ZTA DNA inh trip
COCCn1c(SCC(=O)Nc2ccccc2OC)nc2c([nH]c3ccccc32)c1=O,1,4,13,30*,-7,-3,17
Cc1ccc(C)c(OCCC(=O)Nc2cccc(S(=O)(=O)N3CCCCC3)c2)c1,8,x,9,x,5,x,x
COc1cccc(NC(=O)Nc2nc(SC)ns2)c1,2,1,0,14,2,x,x
O=C1C=C(O)C(n2cncn2)C(c2ccc3c(c2)OCO3)C1 (stereo not given),1,-18,1,-4,3,x,x
COc1ccc(C(=O)COC(=O)c2ccc(NC(=O)c3ccccc3)cc2)cc1,-4,13,13,29*,-1,-9,7
COC(=O)C1CSC(C(=O)OC)N1C(=O)Nc1ccccc1 (stereo not given),-1,-4,8,55*,3,-10,-3
COc1ccccc1NC(=O)c1c(N=Cc2c(O)ccc3ccccc23)cnn1C,3,-4,8,39*,-2,9,2
COc1ccc(NS(=O)(=O)c2ccc3c(c2)CCN3C(=O)CCC(=O)O)cc1OC,-6,-8,-22,-9,0,x,x
Cc1ccc(S(=O)(=O)Nc2ccccc2C(=O)N2CCN(C)CC2)cc1,3,-4,8,13,-3,x,x
O=C(Nc1ccc(Oc2ccccc2)cc1)C1CCN(c2ncccn2)CC1,-1,2,11,39*,0,-1,5
Nc1c(C(=O)NCc2ccccc2)nnn1Cc1ccccc1,-1,-2,1,-2,-1,x,x
CC(=O)Nc1ccccc1-c1nnn(CC(=O)Nc2ccc3c(c2)OCCO3)n1,1,0,10,6,-1,x,x
O=C(N/N=C\c1cn(-c2ccccc2)nc1-c1ccccc1)c1ccc(Br)o1,4,25,6,0,3,x,x
Cc1cccc(NC(=O)CN2C(=O)S/C(=C\c3cc(C)n(C)c3C)C2=O)c1,-2,23,15,30*,16*,10,-7
O=C(CSc1nc2ccccc2c(=O)n1-c1ccccc1)N1CCc2ccccc21,-1,27,13,41*,0,38*,0
NS(=O)(=O)c1ccc(NC(=S)Nc2ccn(Cc3cccc4ccccc34)n2)cc1,5,10,-1,29*,4,34*,-4
Cc1ccc(Nc2nc(NCC3CCCO3)nc(N)c2[N+](=O)[O-])cc1C (stereo not given),0,8,8,122*,2,110*,16
COc1cccc(C(=O)NN2CC(O)=C(c3nc(C)cs3)C2=N)c1,-1,-6,4,1,-1,x,x
CCc1ccc(N2CC(C(=O)Nc3ccc(S(=O)(=O)NCC4CCCO4)cc3)CC2=O)cc1 (stereo not given),4,-1,9,94*,-3,29*,-18
CC(C)CN(C(=O)c1cccc(Cl)c1)c1c(N)n(CC(C)C)c(=O)[nH]c1=O,2,-5,3,1,-2,x,x
CCN(CC)S(=O)(=O)c1ccc(Cl)c(C(=O)Nc2nncs2)c1,-2,-3,14,8,-1,x,x
C#CCOCCOCCOCCNc1nc(N2CCN(C(=O)CCCCCCCCCCNC(=O)[C@H](CCCCN)n3cc(CCO)nn3)CC2)nc(N2CCN(C(=O)CCCCCCCCCCNC(=O)[C@@H]([C@H](C)O)n3cc(C)nn3)CC2)n1,1,-8,30,-3,15,x,x
Cc1ccc2nc3c(c(C(=O)OC4CCOC4=O)c2c1)CCCC3 (stereo not given),0,-2,0,30*,-1,6,6
COc1cccc(Cn2c(=S)[nH]c3ccc(N4CCOCC4)cc3c2=O)c1,3,2,-4,29*,4,8,-11
CCCNC(=O)c1ccc(N2CCC3(CC2)CC(c2cccc(Br)c2)=NO3)c([N+](=O)[O-])c1,3,2,-14,2,8,x,x
SMILES,PP5 inh,core dimer inh,ZTA DNA inh,EBNA-1 inh,PP1 counter,EBNA-1 confirm,ZTA DNA inh trip
O=C(COc1ccccc1)N=C1SC2CS(=O)(=O)CC2N1Cc1ccccc1 (stereo not given),1,-1,-15,+,-2,-4,-2
COc1cccc(-n2nnc3c(=O)n(Cc4ccc(C)cc4)cnc32)c1,1,6,1,2,1,x,x
S=C(NCc1ccco1)Nc1ccc(Cl)cc1,1,-8,-8,31*,2,-4,0
O=C(CC(Sc1n[nH]c(-c2ccccc2)n1)c1ccccc1)NCc1ccccc1 (stereo not given),1,-4,2,33*,-4,10,9
COc1ccccc1C(=O)Nc1nc2ccccc2s1,3,2,-12,31*,-3,-5,-2
CC(=O)Nc1ccc(NC(=O)C(Sc2ccccc2)c2ccccc2)cc1 (stereo not given),0,-1,12,4,-6,x,x
Cc1ccc(-n2c(-c3ccncc3)n[nH]c2=S)c(C)c1,0,5,-7,9,-3,x,x
COc1ccc(OC)c(NC(=O)C2CCCN(S(=O)(=O)c3ccc(-n4cnnn4)cc3)C2)c1 (stereo not given),5,2,-11,49*,-3,41*,10
O=C(N/N=C/c1ccc2c(c1)OCO2)c1cc2ccccc2o1,1,1,2,30*,1,13,3
O=c1nc(/C=C/c2cc([N+](=O)[O-])ccc2Cl)cc(C(F)(F)F)[nH]1,3,-3,23,11,5,x,x
O=C(CCC(=O)Nc1ccc(Br)cc1)N/N=C/c1ccc(F)cc1,-2,1,13,34*,-2,19,12
CN(c1ccc(OCC(=O)Nc2nc3ccccc3s2)cc1)S(=O)(=O)c1ccccc1,-1,21,12,47*,-1,23,8
CS(=O)(=O)c1ccc(-c2cccc(NC(=O)c3ccc(Br)o3)c2)nn1,2,-2,-1,38*,2,28*,-7
O=C(CN1CCC(n2cnc3cc(F)ccc32)CC1)Nc1ccccc1Br,2,-3,-17,2,-3,x,x
Cc1cc(C)n(Cc2ccc(C(=O)O)cc2)n1,0,-3,2,9,-3,x,x
O=C1S/C(=C\c2ccccc2)C(=O)N1CC(O)Cn1c2ccccc2c2ccccc21 (stereo not given),4,0,1,30*,4,9,11
Cc1cccc(Nc2nc(-c3cccs3)cs2)n1,3,0,0,15,2,x,x
COc1ccc(NS(=O)(=O)c2ccc(O)c(NC(=O)c3ccc(S(=O)(=O)N4CCCCCC4)cc3)c2)cc1,-1,31,15,28*,4,3,4
CC(C)C[C@@H](CN(C)N=O)N(C[C@H](Cc1ccccc1)N(CCc1ccccc1)N=O)N=O,3,3,-10,8,7,x,x
COc1ccc(NC(=O)/C(C#N)=C/c2ccc(OCCN3CCOCC3)c(OC)c2)c(OC)c1,1,-4,5,3,-1,x,x
